Assay outcomes: PubChem BioAssay, Broad Institute
RAD54 inh = inhibitors of human RAD54 branch migration, primary screen, biochemical, fluorescence, single point; inhibition, % at 10.4 µM; AID 602329, 2012; actives 0.14% (n = 360,000); RAD54 Holliday junction branch migration, FAM/BHQ fluorescence;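 active = mean normalized replicate activity at least 40 and at least half of replicates scoring 40 or more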;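 note: 0% = median of neutral control wells and 100% = median of positive control wells; inhibitors cause a drop in the FAM fluorescence signal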
INS-1E GSIS act = GLuc luminescence reporter in INS-1E cells, primary screen for activators of glucose-dependent secretion of insulin | actives 0.61% (n = 370,000) | activation, % at 16.6 µM | INS-1E GLuc reporter insulin secretion, 2-3 h | AID 743287, 2014;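 active = lowest replicate activation of at least 40%, so every replicate reaches that level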;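 note: 0% = median of neutral control wells and 100% = median of IBMX positive control wells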
AF4-AF9 inh = inhibitors of AF4 peptide binding to AF9, primary screen, biochemical, AlphaScreen, biotin-AF4 peptide, FLAG-AF9, single point; actives 0.47% (n = 350,000); Protein AF-9 (Homo sapiens), P42568; inhibition, % at 10 µM; AID 651704, 2012;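 active = every replicate reaching a set inhibition limit, whatever the replicate mean, cut at about 25% in these data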;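 note: 0% = plate neutral control median and 100% = total signal loss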
Target sequence (P42568 whole entry, looked up): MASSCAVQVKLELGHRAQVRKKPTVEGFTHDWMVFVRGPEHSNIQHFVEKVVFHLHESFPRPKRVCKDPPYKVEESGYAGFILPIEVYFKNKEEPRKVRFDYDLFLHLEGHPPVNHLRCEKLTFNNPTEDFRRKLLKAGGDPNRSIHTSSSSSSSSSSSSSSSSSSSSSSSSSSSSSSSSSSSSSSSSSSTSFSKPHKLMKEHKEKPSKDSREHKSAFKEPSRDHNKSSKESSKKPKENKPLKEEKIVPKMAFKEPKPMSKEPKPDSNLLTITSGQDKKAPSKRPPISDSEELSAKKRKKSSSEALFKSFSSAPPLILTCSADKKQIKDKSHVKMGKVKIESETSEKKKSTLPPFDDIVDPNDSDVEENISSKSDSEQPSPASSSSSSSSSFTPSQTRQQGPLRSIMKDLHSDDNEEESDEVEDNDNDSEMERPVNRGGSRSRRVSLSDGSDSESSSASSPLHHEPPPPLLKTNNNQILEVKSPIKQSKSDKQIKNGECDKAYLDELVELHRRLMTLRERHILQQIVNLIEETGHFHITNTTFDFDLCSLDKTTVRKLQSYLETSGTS
RAD52 inh = RAD52 DNA annealing inhibitors, primary screen, biochemical, FRET, single point, set 2. recombinant RAD52 DNA annealing, FRET fluorescence. inhibition, % at 18.7 µM. AID 651710, 2012. actives 0.46% (n = 360,000). DNA repair protein RAD52 homolog (Homo sapiens), P43351;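 active = every replicate showing at least 50% inhibition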
S100A4 MyoIIA = inhibitors of S100A4-myosin IIA peptide binding, primary screen, biochemical, fluorescence polarization, TAMRA-MyoIIA peptide | inhibition, % at 10.7 µM | Protein S100-A4 (Homo sapiens), P26447 | actives 0.14% (n = 360,000) | AID 652163, 2013;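 active = mean inhibition of at least 70% across replicates, with every replicate also reaching that level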
Target sequence (P26447 whole entry, looked up): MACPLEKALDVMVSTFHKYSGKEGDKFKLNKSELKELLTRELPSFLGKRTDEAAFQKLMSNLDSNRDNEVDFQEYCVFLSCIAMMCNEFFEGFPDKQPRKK
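Material: S100A4 monomer protein | Medium: HEPES pH 7.2 with CaCl2, KCl, NaCl, DTT, Triton | Reagent: Labelled myosin peptide probe, 5 nM | Doses: One dose per compound | Times: 5 min incubation before reading | Benchmarks: Neutral control DMSO, positive control TFP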
An asterisk follows results filed as active; i = inactive; ? = inconclusive; nt = no result given; + = active, no number; ! = repeats disagree. Hits are enriched below; roughly 1.3% of the tested compounds scored in any of these assays.

SMILES | RAD54 inh | INS-1E GSIS act | AF4-AF9 inh | RAD52 inh | S100A4 MyoIIA
N#Cc1ccc(-c2ccc3c(c2)[C@@H]2[C@@H](CCN2C(=O)C2CCCC2)[C@@H](CO)N3)cc1 | nt | 40.9* | -4.1 | -134.9 | -5.9
CCOC(=O)/C(=N\Nc1ncnc2ccccc12)c1ccc(C)cc1 | -8.8 | -24.7 | 42.0* | -86.1 | 19.0
CCN(CC)c1ccc(N=C2C=CC(=O)C=C2NC(C)=O)cc1 | -10.7 | nt | -4.5 | -36.1 | 127.1*
C[C@H]1CCCCO[C@@H](CN(C)S(=O)(=O)c2ccc(F)cc2)[C@@H](C)CN([C@@H](C)CO)C(=O)c2cc(NS(=O)(=O)c3cn(C)cn3)ccc2O1 | 2.5 | -6.5 | -3.5 | -31.8 | 39.3
COc1cccc2c1C(=O)c1c(O)c3c(c(O)c1C2=O)CC(O)(C(C)=O)CC3OC1CC(N(C)C)C(O)C(C)O1 (centres undefined) | nt | -13.6 | 13.6 | i | +
C[C@H]1CN([C@@H](C)CO)C(=O)Cc2cc(NC(=O)C3CC3)ccc2O[C@H]1CN(C)CC1CCCCC1 | 7.5 | 15.5 | -1.0 | -5.3 | 12.3
O=C1c2ccccc2NC(c2ccccn2)N1c1ccc(Cl)cc1 (centres undefined) | -3.4 | 62.5* | nt | nt | nt
CN1[C@H](C(=O)NCCc2ccccc2)[C@@H](CO)[C@@H]2Cn3c(ccc(-c4ccccc4)c3=O)[C@@H]21 | -6.2 | 1.5 | 4.1 | 6.8 | 6.3
CO[C@@H]1CN(C)C(=O)c2ccc(NC(C)=O)cc2OC[C@H](C)N(C(=O)c2ccccn2)C[C@@H]1C | -5.2 | -10.3 | -0.5 | -6.1 | 7.0
Cc1cccc(C)c1NC(=O)C1c2ccccc2OCC(=O)N1CCCN1CCOCC1 (centres undefined) | nt | 47.2* | 2.1 | -27.0 | -9.9
Cc1ccc(CNC(=O)Cn2cnc(C(=O)Nc3ccc(C)c(C)c3)n2)o1 | 4.6 | -0.1 | -0.3 | 1.8 | 76.0*
COc1ccc2c3c([nH]c2c1)[C@H](CO)N(C(=O)CC1CC1)CC31CCN(C(=O)CC2CC2)CC1 | nt | 6.3 | -4.0 | -4.2 | 0.9
CNC[C@@H]1Oc2ccc(NS(C)(=O)=O)cc2CC(=O)N(C)C[C@H]1C | nt | -13.3 | nt | nt | nt
O=C(C1CCCC1)N1CC[C@@H]2[C@@H](CO)Nc3ccc(-c4cccc(F)c4)cc3[C@@H]21 | nt | -34.9 | 25.1* | -8.4 | -3.0
CC(C)NC(=O)Nc1ccc2c(c1)C(=O)N([C@H](C)CO)C[C@H](C)[C@H](CN(C)Cc1ccc3c(c1)OCO3)OCCCC[C@H](C)O2 | 4.0 | 10.8 | nt | nt | nt
CC(C)CC#Cc1ccc2c(c1)O[C@H](CN(C)Cc1cccc(F)c1)[C@@H](C)CN([C@H](C)CO)S2(=O)=O | -6.9 | 8.5 | -0.6 | 0.3 | 8.8
CC(C)Oc1ccc(C(=O)CCN2CCOCC2)cc1 | nt | 51.3* | 2.7 | -3.1 | 0.9
Cc1ccc(-c2nc3c(c(SCC(=O)N4CCCC4)n2)COC(C)(C)C3)cc1 | -1.4 | 44.3* | -2.5 | -1.3 | 5.6
CS(=O)(=O)c1ccc(C(=O)OCC(=O)NC(=O)C2CCCCC2)cc1[N+](=O)[O-] | nt | 2.5 | -1.3 | -13.1 | 2.7
COc1cccc2c3c(c(C)nc12)CCN3c1ccccc1 | nt | 15.2 | -3.8 | 29.6 | -2.8
O=C(c1cccc(F)c1)N1CC[C@@H]2[C@@H](CO)Nc3ccc(-c4cccc(F)c4)cc3[C@@H]21 | 0.1 | -23.8 | nt | nt | nt
CC(=O)c1cccc(Nc2cc(C)nc3ccccc23)c1 | 20.6 | 10.2 | -11.2 | 8.5 | -9.5
CCN(C[C@H]1[C@@H](c2ccccc2)[C@@H](CO)N1CC1CC1)C(=O)c1ccccc1F | nt | 10.1 | -1.6 | -7.2 | -7.5
Clc1ccc(-c2cc(CN3CCCCC3)no2)cc1Cl | 1.5 | -5.8 | 1.6 | 2.5 | -7.6
CCCCCCNS(=O)(=O)c1ccc(OC)c(OC)c1 | -9.2 | nt | nt | nt | nt
SMILES | RAD54 inh | INS-1E GSIS act | AF4-AF9 inh | RAD52 inh | S100A4 MyoIIA
c1ccc(C2c3[nH]c4ccccc4c3CCN2Cc2cccn2-c2ccccn2)nc1 (centres undefined) | 5.7 | 1.6 | ? | -5.1 | -3.6
COc1cc(CN2CC3(CN(C)C3)c3c([nH]c4cc(OC)ccc34)[C@@H]2CO)cc(OC)c1 | nt | -12.4 | 18.2 | 53.8* | 5.9
COc1ccc2c3c([nH]c2c1)[C@@H](CO)N(C(=O)c1ccc(F)cc1)CC31CCN(Cc2cccnc2)CC1 | nt | -7.8 | nt | nt | nt
Cc1ccccc1C(=O)NC1CCSC1=O (centres undefined) | -2.0 | 121.5* | -5.1 | -1.2 | -4.3
COc1ccc(NC(=O)N(C)C[C@H]2OCCCC[C@@H](C)Oc3ccc(NC(=O)Nc4ccc(C(F)(F)F)cc4)cc3C(=O)N([C@H](C)CO)C[C@H]2C)cc1 | -10.7 | 24.5 | 0.0 | 49.0 | -9.0
COc1ccc(CC(=O)OCC(=O)N2CCc3ccccc32)cc1OC | -9.1 | 121.2* | 1.1 | -11.1 | -4.5
Cc1ccc(S(=O)(=O)N(C)C[C@@H]2OCCCC[C@@H](C)Oc3ccc(NS(C)(=O)=O)cc3C(=O)N([C@@H](C)CO)C[C@@H]2C)cc1 | 2.1 | -5.6 | -0.1 | 4.8 | 88.3*
CCOC(=O)[C@]12Cc3c(cc(OC)c(OC)c3OC)[C@H]1N(C1CCCCC1)C(=O)c1cc(OC)ccc12 | nt | 178.0* | 4.8 | -19.8 | 2.1
C[C@@H]1CN([C@H](C)CO)C(=O)c2cc(N(C)C)ccc2O[C@@H](C)CCCCO[C@@H]1CN(C)Cc1ccc2c(c1)OCO2 | -0.5 | -8.3 | 4.5 | 9.5 | 5.0
COCC(=O)Nc1ccc2c(c1)[C@H]1C[C@@H](CC(=O)N(C)C)O[C@@H](CO)[C@H]1O2 | -3.0 | 1.4 | -2.7 | -17.2 | -44.1
CS(=O)(=O)c1ccc(C(=O)OCC(=O)NC(=O)C2COc3ccccc3O2)cc1[N+](=O)[O-] (centres undefined) | -7.3 | 105.8* | -1.8 | -1.9 | 0.6
Cc1ccc(Nc2nc(N)c([N+](=O)[O-])c(N3CCOCC3)n2)cc1 | nt | 55.9* | nt | nt | nt
O=C(c1cccc(F)c1)N1CC[C@@H]2[C@@H](CO)Nc3ccc(-c4ccccc4)cc3[C@@H]21 | nt | -34.1 | 31.4* | -14.9 | -3.1
COc1cccc2c1C(=O)c1c(O)c3c(c(O)c1C2=O)C[C@@](O)(C(=O)CO)C[C@@H]3O[C@H]1C[C@H](N)[C@H](O)[C@H](C)O1 | -94.3 | nt | 18.6 | i | 177.7*
Cc1ccc(S(=O)(=O)Nc2ccc3c(c2)C(=O)N([C@@H](C)CO)C[C@H](C)[C@H](CN(C)C(=O)Nc2ccccc2)OCCCC[C@H](C)O3)cc1 | -3.2 | -11.7 | -1.9 | -14.5 | 2.6
